# Measurements from PMC10258837 (Journal of the American Chemical Society, 2021).
# Experiments:
# Mur21 [1] = assay: amino acid-dependent ATP-PPi exchange, Mur21; type: biochemical, Streptomyces sp. NRRL 30471; details: amino acid-dependent ATP-PPi exchange assay; MBP fusion
# AnpI = AnpI substrate test; type: biochemical, Streptomyces lavendulae subsp. lavendulae strain NRRL B-2775; details: free (not T domain-bound) substrate
# SlAnpD(AT) = assay: amino acid-dependent ATP-PPi exchange, SlAnpD; type: biochemical, Streptomyces lavendulae subsp. lavendulae strain NRRL B-2775; details: amino acid-dependent ATP-PPi exchange assay; truncated, lacking the C domain
# Mur16 = details: cited from earlier work
# VioC = VioC hydroxylation; type: biochemical, Streptomyces sp. strain ATCC11861; details: free L-Arg; experimental control
# Mur15 [2] = biological target: T1, Mur15 (Streptomyces sp. NRRL 30471, UniProt F2WUC7); assay: Mur15 substrate scope; type: biochemical; details: for Mur15-catalyzed hydroxylation of free amino acid: LC-MS with authentic hydroxylated standards; for Mur15-catalyzed hydroxylation (substrate conversion): Fe2+, αKG and O2, LC-MS
# Procedure, shortened: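 Mur15 incubated with Fe2+, αKG and O2 plus either a muraymycin substrate purified from Streptomyces sp. NRRL 30475 or a synthetic deaminoribose analogue. Reactions analysed by HPLC against a control without enzyme. Product identity checked by co-injection with authentic hydroxylated standard.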
# AnpF orthologs = assay: amino acid-dependent ATP-PPi exchange, AnpF orthologs; type: biochemical; details: amino acid-dependent ATP-PPi exchange assay
# AnpE orthologs [3] = assay: amino acid-dependent ATP-PPi exchange, AnpE orthologs; type: biochemical; details: amino acid-dependent ATP-PPi exchange assay
# Mur27 = assay: amino acid-dependent ATP-PPi exchange, Mur27; type: biochemical, Streptomyces sp. NRRL 30471; details: amino acid-dependent ATP-PPi exchange assay; MBP fusion
# SadA = details: cited from earlier work
# any NRPS = details: [14C]NaHCO3; Figure S10
# Mur15 [4] = biological target: T1, Mur15; assay: Mur15 single-substrate kinetic analysis and turnover; type: biochemical; details: for Km / kcat: single-substrate kinetic analysis with saturating αKG, Michaelis-Menten
# Procedure, shortened: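 Mur15 reaction with Fe2+, αKG and O2 as cofactor and cosubstrates. The native muraymycin substrate, purified from Streptomyces sp. NRRL 30475, is varied for single-substrate kinetics.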
# M. smegmatis = assay: anti-M. smegmatis activity; type: cell-based; details: 8 compared with 3; Table S3
# E. coli = assay: anti-E. coli activity; type: cell-based; details: 8 compared with 3; E. coli strain not stated; Table S3
# Mur12 = assay: T domain loading by SDS-PAGE with phosphor imaging, Mur12; type: biochemical, Streptomyces sp. NRRL 30471; details: 14C-labelled amino acid, CoA and Sfp
# holo-SlAnpD(AT) = assay: covalent modification by phosphor imaging, holo-SlAnpD; type: biochemical, Streptomyces lavendulae subsp. lavendulae strain NRRL B-2775; details: 14C-labelled amino acid; phosphor imaging of gels
# Mur21 [5] = assay: T domain loading by SDS-PAGE with phosphor imaging, Mur21; type: biochemical, Streptomyces sp. NRRL 30471; details: 14C-labelled amino acid, MBP fusion
# AnpE orthologs [6] = assay: covalent modification by phosphor imaging, AnpE orthologs; type: biochemical; details: 14C-labelled amino acid
# Mur14 = assay: T domain loading by SDS-PAGE with phosphor imaging, Mur14; type: biochemical, Streptomyces sp. NRRL 30471; details: 14C-labelled amino acid; Mur27 with Mur14
# AnpF = assay: covalent modification by phosphor imaging, AnpF; type: biochemical; details: 14C-labelled amino acid
molecule,measurement,setting,value
"CC(C)[C@H](O)[C@H](N)C(=O)O [(2S,3S)-2, (2S,3S)-β-OH-Leu]",A domain activation of amino acid by Mur21,Mur21 [1],inactive
N=C(N)NCCC[C@H](N)C(=O)O [L-Arg],conversion by AnpI,AnpI,1 was not detected
same,A domain specificity of SlAnpD(AT),SlAnpD(AT),high specificity
same,hydroxylation by Mur16,Mur16,did not hydroxylate L-Arg
same,hydroxylation by VioC,VioC,shown to hydroxylate free L-Arg
same,Mur15-catalyzed hydroxylation of free amino acid,Mur15 [2],no peaks corresponding to a hydroxylated product were detected
N[C@@H](CS)C(=O)O [L-Cys],A domain activation by AnpF orthologs,AnpF orthologs,slight preference
N[C@@H](Cc1c[nH]cn1)C(=O)O [L-His],A domain activation by AnpF orthologs,AnpF orthologs,slight preference
CC[C@H](C)[C@H](N)C(=O)O [L-Ile],A domain activation by AnpE orthologs,AnpE orthologs [3],very low activity
same,A domain activation by AnpF orthologs,AnpF orthologs,slight preference
CC(C)C[C@H](N)C(=O)O [L-Leu],A domain activation by AnpE orthologs,AnpE orthologs [3],highest activity
same,A domain activation by AnpF orthologs,AnpF orthologs,slight preference
same,A domain activation of amino acid by Mur21,Mur21 [1],preferential activity
same,Mur15-catalyzed hydroxylation of free amino acid,Mur15 [2],no peaks corresponding to a hydroxylated product were detected
CSCC[C@H](N)C(=O)O [L-Met],A domain activation by AnpE orthologs,AnpE orthologs [3],highest activity
same,A domain activation by AnpF orthologs,AnpF orthologs,slight preference
N[C@@H](Cc1ccccc1)C(=O)O [L-Phe],A domain activation by AnpF orthologs,AnpF orthologs,slight preference
N[C@@H](Cc1c[nH]c2ccccc12)C(=O)O [L-Trp],A domain activation by AnpF orthologs,AnpF orthologs,no activity
CC(C)[C@H](N)C(=O)O [L-Val],A domain activation by AnpE orthologs,AnpE orthologs [3],very low activity
same,A domain activation by AnpF orthologs,AnpF orthologs,slight preference
same,A domain activation of amino acid by Mur27,Mur27,relatively low activity yet with modest specificity
CC(=O)N[C@@H](CC(C)C)C(=O)O [N-acetyl-L-Leu],conversion by SadA to hydroxylated product,SadA,"hydroxylated product with (2S,3R)-stereochemical configuration"
CC(C)C[C@H](NC(=O)CCC(=O)O)C(=O)O [N-succinyl-L-Leu],conversion by SadA to hydroxylated product,SadA,"hydroxylated product with (2S,3R)-stereochemical configuration"
O=[14C]([O-])O.[Na+] [[^14C]NaHCO3],radiolabelling of NRPS,any NRPS,inability to radiolabel any NRPS
"CO[C@H]1[C@H](O[C@H]([C@H]2O[C@@H](n3ccc(=O)[nH]c3=O)[C@H](O)[C@@H]2O)[C@H](NCCCNC(=O)[C@H](CC(C)C)NC(=O)[C@@H](NC(=O)N[C@H](C(=O)O)C(C)C)[C@@H]2CCN=C(N)N2)C(=O)O)O[C@H](CN)[C@H]1O [compound 3, muraymycin D1]",Km,Mur15 [4],600 ± 100 µM
same,kcat,Mur15 [4],0.167 ± 0.017 s⁻¹
same,total turnover number (TTN),"Mur15 [4]; with native substrate (3) or unnatural substrate (muraymycin B), estimated",≥ 800
same,Mur15-catalyzed hydroxylation (substrate conversion),Mur15 [2],a new peak with a mass corresponding to mono-hydroxylated 3
"CC(C)C[C@H](NC(=O)[C@@H](NC(=O)N[C@H](C(=O)O)C(C)C)[C@@H]1CCN=C(N)N1)C(=O)NCCCN[C@H](C(=O)O)[C@H](O[C@@H]1O[C@H](CN)[C@@H](O)[C@H]1O)[C@H]1O[C@@H](n2ccc(=O)[nH]c2=O)[C@H](O)[C@@H]1O [compound 4, muraymycin D2]",Mur15-catalyzed hydroxylation (substrate conversion),Mur15 [2],mono-hydroxylated
"CO[C@H]1[C@H](O[C@H]([C@H]2O[C@@H](n3ccc(=O)[nH]c3=O)[C@H](O)[C@@H]2O)[C@H](NCCCNC(=O)[C@@H](NC(=O)[C@@H](NC(=O)N[C@H](C(=O)O)C(C)C)[C@@H]2CCN=C(N)N2)[C@@H](O)C(C)C)C(=O)O)O[C@H](CN)[C@H]1O [compound 8, muraymycin C1]",effect of conversion of 3 to 8 on anti-M. smegmatis activity,M. smegmatis,minimal effect
same,effect of conversion of 3 to 8 on E. coli activity,E. coli,minimal effect
same,Mur15-catalyzed hydroxylation (substrate conversion),Mur15 [2],remained unchanged
"N=C(N)NCCC[C@H](NC(=O)NC(Cc1ccccc1)C(=O)O)C(=O)O (stereo partly drawn) [compound 11, L-Phe-(C=O)-L-Arg]",conversion by AnpI,AnpI,No product was observed
CO[C@H]1[C@H](O[C@H]([C@H]2O[C@@H](n3ccc(=O)[nH]c3=O)[C@H](O)[C@@H]2O)[C@H](NCCCNC(=O)[C@@H](NC(=O)[C@@H](NC(=O)N[C@H](C(=O)O)C(C)C)[C@@H]2CCN=C(N)N2)[C@@H](OC(=O)CCCCCCCCCCCCN(O)C(=N)N)C(C)C)C(=O)O)O[C@H](CN)[C@H]1O [muraymycin A1],Mur15-catalyzed hydroxylation (substrate conversion),Mur15 [2],mass consistent with a mono-hydroxylated product
CO[C@H]1[C@H](O[C@H]([C@H]2O[C@@H](n3ccc(=O)[nH]c3=O)[C@H](O)[C@@H]2O)[C@H](NCCCNC(=O)[C@@H](NC(=O)[C@@H](NC(=O)N[C@H](C(=O)O)C(C)C)[C@@H]2CCN=C(N)N2)[C@@H](OC(=O)CCCCCCC(C)C)C(C)C)C(=O)O)O[C@H](CN)[C@H]1O [muraymycin B2],Km,Mur15 [4],930 µM
same,kcat,Mur15 [4],0.108 ± 0.0083 s⁻¹
same,drop in catalytic efficiency when compared with 3,"Mur15 [4]; with respect to muraymycin B2, saturating αKG",~ 2 -fold
same,Mur15-catalyzed hydroxylation (substrate conversion),Mur15 [2],mass consistent with a mono-hydroxylated product
CO[C@H]1[C@H](O[C@H]([C@H]2O[C@@H](n3ccc(=O)[nH]c3=O)[C@H](O)[C@@H]2O)[C@H](NCCCNC(=O)[C@@H](NC(=O)[C@@H](NC(=O)N[C@H](C(=O)O)C(C)C)[C@@H]2CCN=C(N)N2)[C@@H](OC(=O)CCCCC(C)C)C(C)C)C(=O)O)O[C@H](CN)[C@H]1O [muraymycin B6],Mur15-catalyzed hydroxylation (substrate conversion),Mur15 [2],mass consistent with a mono-hydroxylated product
L-[^14C]Arg,loading of Mur12 T domain,Mur12,A faint band corresponding to the molecular weight of Mur12 was detected
same,covalent modification of holo-SlAnpD(AT),holo-SlAnpD(AT),covalently modified
L-[^14C]Leu,self-loading of Mur21,Mur21 [5],not observed
L-[^14C]Phe,covalent modification of AnpE orthologs,AnpE orthologs [6],covalent modification of the AnpE orthologs was detected
L-[^14C]Val,loading of Mur14,Mur14,not observed
same,covalent modification of AnpF,AnpF,Covalent modification of AnpF was observed
α-MAPI [compound 9],conversion by AnpI,AnpI,"Neither, however, were converted to a product"
